Assays:
[1] = tested on: Hepatitis B virus; assay: Inhibition of HBV replication with RT A200V substitution from Lamivudine refractory patient transfected into HepG2 cells; type: functional, organism-based
In short: (§1)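 HepG2 cells bulk-transfected with full-length HBV phenotyping plasmids cloned from patient isolates, then seeded into wells with compound titration. DMSO vehicle controls and cloned lab wild-type HBV run in parallel each experiment. At 5 days posttransfection, released virions stripped with Nonidet P-40, captured from medium with anti-HBV core antibody, and extracellular replicated virus quantitated. EC50 = concentration giving 50% inhibition.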

[2] = tested on: Hepatitis B virus; assay: Inhibition of HBV replication with RT A200V substitution and M204I background from Lamivudine refractory patient transfected into HepG2 cells; type: functional, organism-based; in short: as §1
[3] = tested on: Hepatitis B virus; assay: Inhibition of HBV replication with RT A200V substitution and L180M, M204I background from Lamivudine refractory patient transfected into HepG2 cells; type: functional, organism-based; in short: as §1
[4] = tested on: Hepatitis B virus; assay: Inhibition of HBV replication with RT L80V substitution and L180M, M204V background from Lamivudine refractory patient transfected into HepG2 cells; type: functional, organism-based; in short: as §1
[5] = tested on: Hepatitis B virus; assay: Inhibition of HBV replication with RT V27A substitution and L180M, M204V background from Lamivudine refractory patient transfected into HepG2 cells; type: functional; in short: as §1
[6] = tested on: Hepatitis B virus; assay: Inhibition of HBV replication with RT I53F substitution and V173F, L180M, M204V background from Lamivudine refractory patient transfected into HepG2 cells; type: functional, organism-based; in short: as §1
[7] = tested on: Hepatitis B virus; assay: Inhibition of HBV replication with RT S78T substitution from Lamivudine refractory patient transfected into HepG2 cells; type: functional, organism-based; in short: as §1
[8] = tested on: Hepatitis B virus; assay: Inhibition of HBV replication with RT L80I substitution and L180M, M204I background from Lamivudine refractory patient transfected into HepG2 cells; type: functional, organism-based; in short: as §1
[9] = tested on: Hepatitis B virus; assay: Inhibition of HBV replication with RT K168E substitution and M204I background from Lamivudine refractory patient transfected into HepG2 cells; type: functional; in short: as §1
[10] = tested on: Hepatitis B virus; assay: Inhibition of HBV replication with RT A181T substitution and V173L, L180M, M204V background from Lamivudine refractory patient transfected into HepG2 cells
[11] = tested on: Hepatitis B virus; assay: Inhibition of HBV replication with RT C188S substitution and L80I, L180T, M204V background from Lamivudine refractory patient transfected into HepG2 cells; type: functional, organism-based; in short: as §1
[12] = tested on: Hepatitis B virus; assay: Inhibition of HBV replication with RT V224A substitution and V173L, L180M, M204V background from Lamivudine refractory patient transfected into HepG2 cells; type: functional; in short: as §1
[13] = tested on: Hepatitis B virus; assay: Inhibition of HBV replication with RT L228P substitution and M204I background from Lamivudine refractory patient transfected into HepG2 cells; type: functional; in short: as §1
[14] = tested on: Hepatitis B virus; assay: Inhibition of HBV replication with RT L229W substitution and L180M, M204V background from Lamivudine refractory patient transfected into HepG2 cells; type: functional, organism-based; in short: as §1
[15] = tested on: Hepatitis B virus; assay: Inhibition of HBV replication with RT D263G substitution from Lamivudine refractory patient transfected into HepG2 cells; type: functional, organism-based; in short: as §1
[16] = tested on: Hepatitis B virus; assay: Inhibition of HBV replication with RT Q267Stop substitution and L180M, M204V background from Lamivudine refractory patient transfected into HepG2 cells; type: functional; in short: as §1
[17] = tested on: Hepatitis B virus; assay: Inhibition of HBV replication with RT G295S substitution and L80I, M204I background from Lamivudine refractory patient transfected into HepG2 cells; type: functional; in short: as §1
[18] = tested on: Hepatitis B virus; assay: Inhibition of HBV replication with RT M309L substitution from Lamivudine refractory patient transfected into HepG2 cells; type: functional, organism-based; in short: as §1

## C=C1[C@H](CO)[C@@H](O)C[C@@H]1n1cnc2c(=O)[nH]c(N)nc21.O [ENTECAVIR]
[1]
  EC50: 0.0076 µM
[2]
  EC50: 0.033 µM
[3]
  EC50: 0.0102 µM
[4]
  EC50: 0.011 µM
[5]
  Inhibition: <10%
[6]
  EC50: 0.0223 µM
[7]
  EC50: 0.0024 µM
[8]
  EC50: 0.0453 µM
[9]
  Inhibition: <10%
[10]
  EC50: 0.0142 µM
[11]
  EC50: 0.0312 µM
[12]
  Inhibition: <10%
[13]
  Inhibition: <10%
[14]
  EC50: 0.0329 µM
[15]
  EC50: 0.0058 µM
[16]
  Inhibition: <10%
[17]
  Inhibition: <10%
[18]
  EC50: 0.004 µM
